ChEMBL document CHEMBL1131132, “Acetylcholinesterase inhibitors: synthesis and structure-activity relationships of omega-[N-methyl-N-(3-alkylcarbamoyloxyphenyl)- methyl]aminoalkoxyheteroaryl derivatives” (J Med Chem, 1998)
pIC50: −log10 of the molar value.

Columns and labels:
[1] = target: Cholinesterases; ACHE & BCHE (Homo sapiens) (UniProt P06276+P22303); assay: It is the ratio of IC50 for butyrl cholinesterase (BuChE ) to that of acetylcholinesterase (AChE); assay type: protein assay
Summary of the method: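 Ellman method, 0.1 M phosphate pH 8.0, 340 µM DTNB. AChE: human erythrocyte 0.035 unit/mL, 550 µM acetylthiocholine. BuChE: human serum 0.035 unit/mL, 550 µM butyrylthiocholine.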

[2] = target: T1, Acetylcholinesterase (Rattus norvegicus, UniProt P37136); assay: Inhibitory concentration against rat brain acetylcholinesterase AChE
T1 sequence (P37136 whole entry): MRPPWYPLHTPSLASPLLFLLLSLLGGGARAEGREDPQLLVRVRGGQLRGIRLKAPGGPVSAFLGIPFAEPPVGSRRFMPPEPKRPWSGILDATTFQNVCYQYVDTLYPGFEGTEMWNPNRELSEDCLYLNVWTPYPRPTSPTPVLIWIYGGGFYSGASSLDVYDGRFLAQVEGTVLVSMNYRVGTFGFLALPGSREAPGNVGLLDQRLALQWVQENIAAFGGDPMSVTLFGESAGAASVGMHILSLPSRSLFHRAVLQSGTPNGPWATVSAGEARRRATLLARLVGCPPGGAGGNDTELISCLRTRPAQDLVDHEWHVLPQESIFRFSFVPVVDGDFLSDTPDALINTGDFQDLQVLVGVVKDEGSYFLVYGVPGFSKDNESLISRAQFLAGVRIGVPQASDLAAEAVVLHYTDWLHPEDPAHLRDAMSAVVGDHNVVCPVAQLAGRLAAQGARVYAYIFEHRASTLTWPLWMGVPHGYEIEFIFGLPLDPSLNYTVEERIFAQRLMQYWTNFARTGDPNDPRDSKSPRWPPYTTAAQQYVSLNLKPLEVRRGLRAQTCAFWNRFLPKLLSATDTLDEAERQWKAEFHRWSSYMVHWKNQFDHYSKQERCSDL
Summary of the method: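 Adult Wistar rat cerebral cortex, stored frozen, homogenized 1:200 w/v in 25 mM phosphate pH 7.4, warmed 37 °C 5 min, spun 50000g 15 min at 4 °C; pellet resuspended as AChE-enriched fraction. Compound in PBS pH 7.4 with tritiated ACh (final 0.4 mM), 15 min at 37 °C; stopped with chloroacetic acid/NaCl/NaOH; ³H-acetate extracted into isoamyl alcohol/toluene, scintillation counted.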

Sequence of Cholinesterases; ACHE & BCHE (Homo sapiens) (P06276 whole entry, looked up): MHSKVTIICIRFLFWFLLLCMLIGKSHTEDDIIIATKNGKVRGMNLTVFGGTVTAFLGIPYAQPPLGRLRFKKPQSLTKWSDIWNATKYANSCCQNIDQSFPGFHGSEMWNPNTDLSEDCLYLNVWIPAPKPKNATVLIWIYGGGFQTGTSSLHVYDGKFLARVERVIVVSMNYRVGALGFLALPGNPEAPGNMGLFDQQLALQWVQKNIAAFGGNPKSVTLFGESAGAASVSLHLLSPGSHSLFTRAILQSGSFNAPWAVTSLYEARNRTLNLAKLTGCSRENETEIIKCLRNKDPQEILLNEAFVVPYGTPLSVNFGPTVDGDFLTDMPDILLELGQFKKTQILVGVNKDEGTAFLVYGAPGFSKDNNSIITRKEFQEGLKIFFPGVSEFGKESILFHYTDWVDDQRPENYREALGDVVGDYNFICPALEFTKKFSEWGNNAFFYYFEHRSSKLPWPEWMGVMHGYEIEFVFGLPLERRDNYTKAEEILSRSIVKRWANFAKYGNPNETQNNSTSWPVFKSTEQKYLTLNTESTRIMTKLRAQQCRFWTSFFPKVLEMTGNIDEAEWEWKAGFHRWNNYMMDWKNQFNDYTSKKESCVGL
Sequence of Cholinesterases; ACHE & BCHE (Homo sapiens) (P22303 whole entry, looked up): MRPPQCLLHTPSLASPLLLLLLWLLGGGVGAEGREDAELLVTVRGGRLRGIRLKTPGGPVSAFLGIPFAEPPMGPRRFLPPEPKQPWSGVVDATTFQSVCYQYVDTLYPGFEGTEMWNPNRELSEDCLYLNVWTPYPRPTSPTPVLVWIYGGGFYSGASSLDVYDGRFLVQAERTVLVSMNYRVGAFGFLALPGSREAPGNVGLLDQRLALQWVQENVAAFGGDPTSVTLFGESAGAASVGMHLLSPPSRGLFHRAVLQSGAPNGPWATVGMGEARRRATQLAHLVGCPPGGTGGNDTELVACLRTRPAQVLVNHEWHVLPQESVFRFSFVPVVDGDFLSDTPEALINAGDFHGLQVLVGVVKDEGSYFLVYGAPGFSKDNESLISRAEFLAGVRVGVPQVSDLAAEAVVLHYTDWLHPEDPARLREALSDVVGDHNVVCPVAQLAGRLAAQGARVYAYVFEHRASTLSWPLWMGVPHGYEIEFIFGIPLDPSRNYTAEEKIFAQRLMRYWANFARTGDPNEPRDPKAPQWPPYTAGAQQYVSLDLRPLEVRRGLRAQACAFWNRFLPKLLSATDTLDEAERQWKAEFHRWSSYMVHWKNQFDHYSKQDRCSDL

Row | Compound | Ratio [1] | pIC50 [2]
1 | CNC(=O)Oc1cccc(CN(C)CCCCCOc2ccc3c(=O)c4ccccc4oc3c2)c1 | 101 | < 7.00
2 | CN(CCCOc1ccc2c(=O)c3ccccc3oc2c1)Cc1cccc(OC(=O)Nc2ccccc2)c1 | 71.4 | < 6.00
3 | CNC(=O)Oc1cccc(CN(C)CCCOc2ccc3ccc(=O)oc3c2)c1 | 0.6 | 8.82
4 | CCCCCCCNC(=O)Oc1cccc(CN(C)CCCOc2ccc3ccc(=O)oc3c2)c1 | 5 | 8.70
5 | CCCCNC(=O)Oc1cccc(CN(C)CCCOc2ccc3c(=O)c4cccnc4oc3c2)c1 | 2.7 | 7.15
6 | CNC(=O)Oc1cccc(CN(C)CCCOc2ccc3c(=O)cc(-c4ccccc4)oc3c2)c1 | 8.2 | 9.22
